Measurements from ChEMBL document CHEMBL1142216, “Clinical prediction tool to identify patients with Pseudomonas aeruginosa respiratory tract infections at greatest risk for multidrug resistance” (2007).

Legend:
Assay type in all cases: functional
[1] = test system: Pseudomonas aeruginosa; assay: Antibiotic susceptibility by resistance against non-MDR Pseudomonas aeruginosa from samples collected from patients
In short: (§1)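 Clinical P. aeruginosa respiratory isolates from hospitalized patients. Susceptibility testing was done by the hospital microbiology laboratory using Kirby-Bauer disk diffusion and interpreted by Clinical and Laboratory Standards Institute guidelines. Laboratory-reported susceptibilities and MICs were abstracted retrospectively. Isolates were grouped overall and by resistance to at least four drug classes (MDR versus non-MDR).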

[2] = test system: Pseudomonas aeruginosa; assay: Antibiotic susceptibility by resistance against Pseudomonas aeruginosa from samples collected from patients; in short: as §1
[3] = test system: Pseudomonas aeruginosa; assay: Antibiotic susceptibility by resistance against MDR Pseudomonas aeruginosa from samples collected from patients; in short: as §1

Row | Compound | Activity [1] | Activity [2] | Activity [3]
1 | NCC[C@H](O)C(=O)N[C@@H]1C[C@H](N)[C@@H](O[C@H]2O[C@H](CN)[C@@H](O)[C@H](O)[C@H]2O)[C@H](O)[C@H]1O[C@H]1O[C@H](CO)[C@@H](O)[C@H](N)[C@H]1O [AMIKACIN] | 95.6% | 90.9% | 82%
2 | C[C@H]1[C@H](NC(=O)/C(=N\OC(C)(C)C(=O)O)c2csc(N)n2)C(=O)N1S(=O)(=O)O [AZTREONAM] | 79% | 58.1% | 18.9%
3 | CO/N=C(\C(=O)N[C@@H]1C(=O)N2C(C(=O)[O-])=C(C[N+]3(C)CCCC3)CS[C@H]12)c1csc(N)n1 [CEFEPIME] | 97.4% | 81.8% | 52.5%
4 | O=C(O)c1cn(C2CC2)c2cc(N3CCNCC3)c(F)cc2c1=O [CIPROFLOXACIN] | 63.3% | 42.5% | 3.3%
5 | C[C@@H](O)[C@H]1C(=O)N2C(C(=O)O)=C(S[C@@H]3CN[C@H](C(=O)N(C)C)C3)[C@H](C)[C@H]12 [MEROPENEM] | 76.9% | 56.1% | 17.2%
6 | NC[C@H]1O[C@H](O[C@H]2[C@H](O)[C@@H](O[C@H]3O[C@H](CO)[C@@H](O)[C@H](N)[C@H]3O)[C@H](N)C[C@@H]2N)[C@H](N)C[C@@H]1O [TOBRAMYCIN] | 83.8% | 67.5% | 36.9%
